Laboratory results from ChEMBL document CHEMBL1833955, “Optimization of (arylpiperazinylbutyl)oxindoles exhibiting selective 5-HT₇ receptor antagonist activity” (J Med Chem, 2011).

What was measured:
[1] = Metabolic stability in rat liver microsomes after 60 mins by HPLC-MS/MS analysis; format: ADME, Microsome; conditions: read-out: Stability
Method in brief: (§1)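 Test compound at 100 nM final incubated with rat or human liver microsomes (0.33 mg/mL) at 37 °C for 0, 5, 15, 30 and 60 min. Buffer Tris-HCl pH 7.4 with Mg2+ and BSA. Reaction started with NADPH and stopped with ice-cold MeOH. Parent compound measured by HPLC-MS/MS, positive-ion MRM.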

[2] = Metabolic stability in human liver microsomes after 60 mins by HPLC-MS/MS analysis; format: ADME, Microsome; conditions: read-out: Stability; method in brief: as §1
[3] = target: T1, 5-hydroxytryptamine receptor 1A (Rattus norvegicus, UniProt P19327); experiment: Displacement of [3H]8-OH-DPAT from 5-HT1A receptor in rat frontal cortex membrane after 45 mins by scintillation counting; format: cell membranes
T1 sequence (P19327 whole entry): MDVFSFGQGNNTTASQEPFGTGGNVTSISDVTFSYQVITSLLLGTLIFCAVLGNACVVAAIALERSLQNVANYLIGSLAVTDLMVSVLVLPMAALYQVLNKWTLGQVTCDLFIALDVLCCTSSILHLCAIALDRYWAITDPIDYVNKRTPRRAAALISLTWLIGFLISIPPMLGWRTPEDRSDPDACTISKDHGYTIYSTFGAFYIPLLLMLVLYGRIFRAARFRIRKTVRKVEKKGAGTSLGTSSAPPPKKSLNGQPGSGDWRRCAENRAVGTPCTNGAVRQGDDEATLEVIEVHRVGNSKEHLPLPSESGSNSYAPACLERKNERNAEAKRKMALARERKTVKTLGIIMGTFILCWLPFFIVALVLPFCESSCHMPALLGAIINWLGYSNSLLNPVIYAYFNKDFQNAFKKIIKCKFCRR
Method in brief: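 Membranes from adult rat frontal cortex, prepared in 50 mM Tris-HCl pH 7.7 with washes and a 37 °C preincubation. Incubation buffer: 6.66 mM CaCl2, 16.66 μM pargyline, 0.166% ascorbic acid. Ligand 1.5 nM [3H]8-OH-DPAT; 10 μM 5-HT defines nonspecific binding. 45 min at 25 °C, GF/B filtration, scintillation counting. Triplicates; Ki from two nine-point curves, single-site fit.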

[4] = test system: Mus musculus; experiment: Anxiolytic activity in ip dosed NMRI mouse assessed as behavioral activity administered 30 mins prior to test measured up to 5 mins by light-dark test; format: functional; conditions: read-out: MED
Method in brief: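 Male NMRI mice, 25–33 g, housed in the dark, dosed ip 30 min before test. Each mouse placed in the centre of the lit side of an automated two-compartment chamber under a 2-lx light. Activity recorded for 5 min: time in each area, transitions, horizontal and vertical activity. Means ± SEM, one-way ANOVA with Duncan's test; MED reported.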

[5] = Drug level in NMRI mouse brain at 1 mg/kg, ip after 30 mins by HPLC/MS/MS analysis; format: ADME, organism-based; design: dose 1 mg/kg, route intraperitoneal; conditions: read-out: Drug uptake
Method in brief: (§2)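 Male NMRI mice, 25–30 g, given four compounds together ip as a cassette suspension in 0.4% methyl cellulose (n = 3/dose). After 30 min, vena cava blood and brain collected. Brain homogenised in 4 volumes of water; samples extracted with acetonitrile–water 3:1 and analysed by gradient HPLC-MS/MS against spiked calibrators. Brain/plasma given as percentage.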

[6] = target: T2, Adrenergic receptor alpha-1 (Rattus norvegicus, UniProt P15823+P23944+P43140); experiment: Displacement of [3H]prazosin from alpha1-adrenergic receptor in rat frontal cortex membrane after 45 mins by scintillation spectrometry; format: cell membranes
T2 sequence (P15823 whole entry): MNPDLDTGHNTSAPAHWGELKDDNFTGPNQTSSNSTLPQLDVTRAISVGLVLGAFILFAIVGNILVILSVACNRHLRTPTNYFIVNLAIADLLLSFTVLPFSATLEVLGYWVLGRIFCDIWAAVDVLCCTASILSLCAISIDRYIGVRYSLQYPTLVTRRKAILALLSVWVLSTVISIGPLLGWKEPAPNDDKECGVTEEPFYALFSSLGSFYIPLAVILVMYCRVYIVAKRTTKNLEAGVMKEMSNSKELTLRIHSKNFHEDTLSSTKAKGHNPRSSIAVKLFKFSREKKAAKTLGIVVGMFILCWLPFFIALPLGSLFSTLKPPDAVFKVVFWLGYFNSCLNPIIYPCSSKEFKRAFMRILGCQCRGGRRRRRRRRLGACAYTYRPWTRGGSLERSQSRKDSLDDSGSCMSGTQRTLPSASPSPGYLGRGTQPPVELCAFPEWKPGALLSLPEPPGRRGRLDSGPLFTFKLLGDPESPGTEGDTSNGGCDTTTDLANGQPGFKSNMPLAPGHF
T2 sequence (P23944 whole entry): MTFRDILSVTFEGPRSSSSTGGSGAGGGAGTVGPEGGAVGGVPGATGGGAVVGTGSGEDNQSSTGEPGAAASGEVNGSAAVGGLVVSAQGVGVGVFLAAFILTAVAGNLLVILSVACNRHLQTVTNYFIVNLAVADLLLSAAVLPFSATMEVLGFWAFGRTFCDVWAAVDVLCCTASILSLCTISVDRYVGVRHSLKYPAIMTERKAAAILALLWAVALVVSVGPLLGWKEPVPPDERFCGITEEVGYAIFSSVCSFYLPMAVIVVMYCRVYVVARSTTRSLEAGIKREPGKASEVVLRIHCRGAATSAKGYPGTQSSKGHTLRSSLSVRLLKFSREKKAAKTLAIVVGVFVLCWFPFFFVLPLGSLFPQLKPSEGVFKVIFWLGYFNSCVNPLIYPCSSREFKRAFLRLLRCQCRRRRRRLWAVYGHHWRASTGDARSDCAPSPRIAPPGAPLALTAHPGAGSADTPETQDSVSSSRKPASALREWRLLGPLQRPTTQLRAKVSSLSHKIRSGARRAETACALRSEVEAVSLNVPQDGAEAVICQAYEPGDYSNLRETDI
T2 sequence (P43140 whole entry): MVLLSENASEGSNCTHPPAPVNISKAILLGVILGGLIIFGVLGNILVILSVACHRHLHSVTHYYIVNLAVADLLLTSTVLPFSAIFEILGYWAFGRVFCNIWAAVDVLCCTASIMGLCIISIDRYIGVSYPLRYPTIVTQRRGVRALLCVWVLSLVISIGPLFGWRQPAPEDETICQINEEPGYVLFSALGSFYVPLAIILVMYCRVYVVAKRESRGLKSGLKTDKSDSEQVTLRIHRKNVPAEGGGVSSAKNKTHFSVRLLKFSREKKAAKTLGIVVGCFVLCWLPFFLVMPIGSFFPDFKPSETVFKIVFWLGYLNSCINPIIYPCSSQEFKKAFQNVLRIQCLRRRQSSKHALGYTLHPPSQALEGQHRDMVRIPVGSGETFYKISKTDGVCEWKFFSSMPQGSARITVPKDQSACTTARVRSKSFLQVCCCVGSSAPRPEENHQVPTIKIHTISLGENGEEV
Method in brief: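 Rat frontal cortex tissue frozen on dry ice, homogenised in 50 mM Tris-HCl pH 7.7 and washed by centrifugation. [3H]prazosin at 0.6 nM; 10 μM prazosin defines nonspecific binding. 45 min at 25 °C, GF/B filtration, scintillation counting. Triplicates; Ki from two nine-concentration curves fitted to a single-site model.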

[7] = test system: Rattus norvegicus; experiment: Anxiolytic activity in ip dosed Wistar rat assessed as number of punished licks administered 30 mins prior to test by conflict drinking Vogel test; format: functional; conditions: read-out: MED
Method in brief: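 Male Wistar rats, 160–180 g, water-deprived 48 h and fasted 24 h. Drug or vehicle given ip 30 min before testing, carried out in a quiet room at 23 °C between 07:30 and 13:00. Modified Vogel procedure. Mean ± SEM tolerated shocks per group, one-way ANOVA with Duncan's test; MED reported.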

[8] = Plasma concentration in NMRI mouse at 10 mg/kg, ip after 30 mins by HPLC-MS/MS analysis; format: ADME, organism-based; design: dose 10 mg/kg, route intraperitoneal; method in brief: as §2
[9] = Drug level in NMRI mouse brain at 10 mg/kg, ip after 30 mins by HPLC/MS/MS analysis; format: ADME, organism-based; design: dose 10 mg/kg, route intraperitoneal; conditions: read-out: Drug uptake; method in brief: as §2
[10] = Plasma concentration in NMRI mouse at 1 mg/kg, ip after 30 mins by HPLC-MS/MS analysis; format: ADME, organism-based; design: dose 1 mg/kg, route intraperitoneal; method in brief: as §2
[11] = Selectivity ratio of Ki for 5-HT1A receptor in rat frontal cortex membrane to Ki for human 5-HT7 receptor; format: cell membranes
[12] = Drug level in NMRI mouse brain at 3 mg/kg, ip after 30 mins by HPLC/MS/MS analysis; format: ADME, organism-based; design: dose 3 mg/kg, route intraperitoneal; conditions: read-out: Drug uptake; method in brief: as §2
[13] = target: 5-hydroxytryptamine receptor 7 (Homo sapiens, UniProt P34969); experiment: Displacement of [3H]CT from human 5-HT7 receptor expressed in CHO cells by scintillation spectrometry; format: cell-based
Sequence of 5-hydroxytryptamine receptor 7 (P34969 whole entry): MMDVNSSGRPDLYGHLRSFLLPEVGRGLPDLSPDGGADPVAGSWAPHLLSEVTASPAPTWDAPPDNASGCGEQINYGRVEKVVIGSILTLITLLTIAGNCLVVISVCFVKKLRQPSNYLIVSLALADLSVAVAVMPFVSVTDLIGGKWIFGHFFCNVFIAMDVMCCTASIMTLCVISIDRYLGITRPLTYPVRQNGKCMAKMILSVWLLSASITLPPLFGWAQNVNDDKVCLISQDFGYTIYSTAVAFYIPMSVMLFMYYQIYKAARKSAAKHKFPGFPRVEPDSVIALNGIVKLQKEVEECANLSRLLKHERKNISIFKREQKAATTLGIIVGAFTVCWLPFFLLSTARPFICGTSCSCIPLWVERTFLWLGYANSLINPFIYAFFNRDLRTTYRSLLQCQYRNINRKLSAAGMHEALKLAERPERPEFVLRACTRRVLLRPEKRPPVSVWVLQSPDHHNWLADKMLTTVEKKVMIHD
Method in brief: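 Cloned human 5-HT7 receptor from CHO cells, run under the supplier's recommended conditions with [3H]CT. Nonspecific binding with 25 μM clozapine. Ended by GF/C filtration, then scintillation counting. Ki taken from two nine-concentration displacement curves run in triplicate, single-site fit.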

[14] = Plasma concentration in NMRI mouse at 3 mg/kg, ip after 30 mins by HPLC-MS/MS analysis; format: ADME, organism-based; design: dose 3 mg/kg, route intraperitoneal; method in brief: as §2
[15] = Selectivity ratio of Ki for alpha1-adrenergic receptor in rat frontal cortex membrane to Ki for human 5-HT7 receptor; format: cell membranes
[16] = test system: Mus musculus; experiment: Antidepressant activity in ip dosed NMRI mouse assessed as decrease in immobility time administered 30 mins prior to test measured last 4 mins of 6 mins testing period by forced swimming test; format: functional; conditions: read-out: MED
Method in brief: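 Mice given drug or vehicle ip 30 min before test. Each mouse placed in a 17.7 cm high, 12 cm diameter glass cylinder holding 25 °C water to 12.5 cm depth, four mice at a time. Immobility (floating, only movements keeping head above water) timed over the last 4 min of a 6 min session.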

[17] = target: T3, 5-hydroxytryptamine receptor 1A (Rattus norvegicus) (UniProt P19327); experiment: Displacement of [3H]8-OH-DPAT from 5-HT1A receptor in rat frontal cortex membrane at 10^-7 M after 45 mins by scintillation counting; format: cell membranes
T3 sequence (whole entry): T1 sequence (P19327 whole entry)

| remaining at 1 h [1] [%] | remaining at 1 h [2] [%] | Ki [3] [µM] | concentration at 0.5 h [5] [µM] | Ki [6] [µM] | concentration at 0.5 h [8] [µM] | concentration at 0.5 h [9] [µM] | concentration at 0.5 h [10] [µM] | Ratio Ki [11] | concentration at 0.5 h [12] [µM] | Ki [13] [µM] | concentration at 0.5 h [14] [µM] | Ratio Ki [15] | inhibition [17] [%] | SMILES | minimal effective dose [4] [mg/kg] | minimal effective dose [7] [mg/kg] | minimal effective dose [16] [mg/kg] |
| --- | --- | --- | --- | --- | --- | --- | --- | --- | --- | --- | --- | --- | --- | --- | --- | --- | --- |
| 4 | 31 | 0.046 | 0.065 | 0.031 | 0.272 | 0.824 | 0.022 | 115 | 0.613 | 0.0004 | 0.168 | 78 | – | CCC1(CCCCN2CCN(c3cccc(Cl)c3)CC2)C(=O)Nc2ccccc21 (centres undefined) | > 20 | > 10 | – |
| 76 | 53 | – | – | 0.11 | – | – | – | > 100 | – | 0.0095 | – | 12 | 5 | CCC1(CCCCN2CCN(c3ccc(Cl)cc3)CC2)C(=O)Nc2c(Cl)cc(Cl)cc21 (centres undefined) | 1 | 5 | > 30 |
| 72 | 76 | – | – | 0.38 | – | – | – | – | – | 0.096 | – | 4 | 10 | CCC1(CCCCN2CCN(c3ccc(Cl)cc3)CC2)C(=O)Nc2c1cc(Cl)c(F)c2Cl (centres undefined) | > 10 | > 20 | > 30 |
| 9 | 29 | – | 0.033 | 0.215 | 0.177 | 0.135 | 0.046 | > 100 | 0.099 | – | 0.13 | 272 | 9 | CCC1(CCCCN2CCN(c3ccc(Cl)cc3)CC2)C(=O)Nc2cc(F)ccc21 (centres undefined) | > 10 | – | – |
| 9 | 39 | 0.066 | 0.216 | 0.026 | 0.744 | 4.31 | 0.021 | 135 | 0.827 | – | 0.114 | 53 | – | O=C1Nc2ccccc2C1CCCCN1CCN(c2cccc(Cl)c2)CC1 (centres undefined) | > 10 | – | – |
| 9 | 34 | – | 0.042 | 0.093 | 0.399 | 0.379 | 0.07 | > 100 | 0.141 | – | 0.245 | 245 | 11 | CCC1(CCCCN2CCN(c3ccc(Cl)cc3)CC2)C(=O)Nc2ccccc21 (centres undefined) | > 10 | – | – |
| 21 | 23 | – | 0.017 | 0.175 | 0.008 | 0.027 | 0.01 | > 100 | 0.023 | 0.0011 | 0.014 | 159 | 0 | CCC1(CCCCN2CCN(c3ccc(Cl)cc3)CC2)C(=O)Nc2ccc(Cl)cc21 (centres undefined) | – | – | > 10 |
| 8 | 34 | – | 0.062 | 0.039 | 0.168 | 0.364 | 0.034 | > 100 | 0.431 | – | 0.178 | 91 | 10 | CCC1(CCCCN2CCN(c3ccc(F)cc3)CC2)C(=O)Nc2ccccc21 (centres undefined) | – | – | > 10 |
| 13 | 29 | – | 0.043 | 0.125 | 0.861 | 1.15 | 0.031 | > 100 | 0.223 | 0.0006 | 0.174 | 208 | 11 | CCC1(CCCCN2CCN(c3ccc(Cl)c(Cl)c3)CC2)C(=O)Nc2ccccc21 (centres undefined) | – | – | > 10 |
